Test [1] can be described thus: Hill coefficient, measured using equilibrium competition binding with [3H]Inositol(1,4,5)P3.
For test [2], the species on record is Rattus norvegicus. Kind of test: […] on [Ca2+] release from the intracellular stores of permealized hepatocytes. Format: functional. Particulars: Hepatocyte. The gist of the method:
(§1)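 Permeabilized rat hepatocytes loaded with 45Ca2+ to steady state (5 min, 37 °C) in cytosol-like medium pH 7.0 with ATP 1.5 mM, creatine phosphate 5 mM, creatine phosphokinase 5 units/mL, FCCP 10 µM. Thapsigargin (1.25 µM) added, agonist 30 s later, store Ca2+ measured by rapid filtration after 60 s. Four-parameter logistic fit gives EC50, Hill slope, maximal release; three experiments.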

The nature of test [3]: Ratio to Ins(1,4,5)P3, for the effect on [Ca2+] release from the intracellular stores of permealized hepatocytes (ratio greater than 1 denotes greater potency and less than -1 denotes lesser potency). Format: functional, Hepatocyte.
The species named for test [4] is Rattus norvegicus. As to the kind of experiment: Fraction of total [Ca2+] stores released by a maximal concentration of the compound. Format: functional. In a few lines:
as §1

A further test deals with Hepatocyte. Kind of test: Hill coefficient for the effect on [Ca2+] release from the intracellular stores of permealized hepatocytes. In kind it is cell-based. The gist of the method:
as §1

A short description of test [5]: Ratio to Ins(1,4,5)P3 was measured(ratio greater than 1 denotes greater affinity and less than -1 denotes lesser affinity).
Test [6] is described as follows: Binding affinity towards rat liver membrane, measured using equilibrium competition binding with [3H]Inositol(1,4,5)P3.

Structures are written as SMILES.

Broadly, the Hill coefficient is a measure of the steepness of the concentration-response curve. The EC50 is the concentration giving half of the maximal effect. Higher therefore signals a less potent agent. As usually defined, the Kd is the free concentration of one partner at which half of the binding sites on the other are occupied at equilibrium, for simple one-to-one binding. Lower therefore signals tighter binding. `O=P(O)(O)O[C@H]1CO[C@@H]2[C@H](O)[C@@H](OP(=O)(O)O)[C@H](OP(=O)(O)O)[C@@H](O)[C@@H]2OC1`: the figures for the Hill coefficient (in test [1]; in the test on Hepatocyte) were 1.12 and 2.9, respectively. In the test filed under Rattus norvegicus [2], this compound returned a 50% effective concentration (EC50) of 1230 nM. For the same compound, the Ratio in test [3] and in test [5] was -14 each time. In the test filed under Rattus norvegicus [4], the Max response worked out at 59%. This compound also had a Kd in test [6] of 62 nM.

As for `O=P(O)(O)O[C@@H]1CO[C@@H]2[C@H](O)[C@@H](OP(=O)(O)O)[C@H](OP(=O)(O)O)[C@@H](O)[C@@H]2OC1`, the Hill coefficient in test [1] was determined as 1.01; with Hepatocyte, 2.61. Further, the EC50 in the test filed under Rattus norvegicus [2] amounted to 1650 nM. Also, the Ratio in test [3] was -18; in test [5], -21. Moreover, in the test listed under Rattus norvegicus [4], the Max response was determined as 59%. In addition, the Kd in test [6] came to 98 nM.

On to `Nc1ncnc2c1ncn2[C@@H]1O[C@H](CO)[C@@H](O[C@H]2O[C@H](CO)[C@@H](OP(=O)(O)O)[C@H](OP(=O)(O)O)[C@H]2O)[C@H]1OP(=O)(O)O` [ADENOPHOSTIN A], for which the Hill coefficient in test [1] turned out to be 1.17; in the test with Hepatocyte, 2.99. Further, the concentration giving a half-maximal response (EC50) in the test filed under Rattus norvegicus [2] was found to be 9.2 nM. Further, the values for the Ratio in test [3] and in test [5] were 9.8 and 8.3, respectively. Moreover, in the test listed under Rattus norvegicus [4], the Max response came out at 49%. The compound also yielded a dissociation constant Kd in test [6] of 0.55 nM.

Turning to `O=P(O)(O)O[C@@H]1[C@H](O)[C@H](O)[C@@H](OP(=O)(O)O)[C@H](OP(=O)(O)O)[C@H]1O` [INS(1,4,5)P3], the figures for the Hill coefficient (in test [1]; in the test with Hepatocyte) were 1.16 and 1.48, respectively. This compound also yielded a half-maximal effective concentration (EC50) in the test filed under Rattus norvegicus [2] of 90 nM. Further, the Ratio in test [3] and in test [5] was 1 in each case. Moreover, the Max response in the test listed under Rattus norvegicus [4] is 59%. The same compound came in with a Kd in test [6] of 4.56 nM.
